Measurements from ChEMBL document CHEMBL5058577, “EUbOPEN Chemogenomics Library 2 (Multiplex)” (2022).

Tested on: U2OS
Test: Multiplex assay against U2OS
Format: toxicity, cell-based
Details: human
In short: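 Live cells were stained at seeding with Hoechst33342, BioTracker Green Microtubule Cytoskeleton Dye, MitoTracker Red and Annexin V Alexa Fluor 680. Following compound addition, they were imaged on a CQ1 microscope at 37°C and 5% CO2 and gated by CellPathfinder machine learning into Hoechst high-intensity objects or normal cells, with normal cells split into healthy, pyknosed or fragmented nuclei and pyknosed cells into mitotic or apoptotic. Tubulin, mitochondrial-mass and membrane-permeability phenotypes are per cents of healthy-nucleus cells.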

[1] = 12 h, 1 µM, compound concentration 1 uM, replicate 1
[2] = 12 h, 1 µM, compound concentration 1 uM, replicate 2
[3] = 12 h, 10 µM, compound concentration 10 uM, replicate 1
[4] = 12 h, 10 µM, compound concentration 10 uM, replicate 2
[5] = 24 h, 1 µM, compound concentration 1 uM, replicate 1
[6] = 24 h, 1 µM, compound concentration 1 uM, replicate 2
[7] = 24 h, 10 µM, compound concentration 10 uM, replicate 1
[8] = 24 h, 10 µM, compound concentration 10 uM, replicate 2
[9] = 48 h, 1 µM, compound concentration 1 uM, replicate 1
[10] = 48 h, 1 µM, compound concentration 1 uM, replicate 2
[11] = 48 h, 10 µM, compound concentration 10 uM, replicate 1
[12] = 48 h, 10 µM, compound concentration 10 uM, replicate 2

## C[C@H](NC(=O)c1c(C(F)F)nn(C)c1Oc1cccc(C(F)(F)F)c1)c1ccc(C(=O)O)cc1 [PALUPIPRANT]
[1]
  Population Apoptotic (%): 60%
  Population Fragmented Nuclei (%): 27%
  Population Healthy Nuclei (%): 63%
  Population Hoechst High Intensity Objects (%): 3%
  Population Membrane Permeable-Phenotype (%): 4%
  Population Mitochondria Different-Phenotype (%): 1%
  Population Mitotic Cells (%): 39%
  Population Normal (%): 96%
  Population Pyknosed Nuclei (%): 8%
  Population Tubulin-Different-Phenotype (%): 1%
  Total Cell Count: 266
[2]
  Population Apoptotic (%): 91%
  Population Fragmented Nuclei (%): 12%
  Population Healthy Nuclei (%): 78%
  Population Hoechst High Intensity Objects (%): 0%
  Population Mitochondria Different-Phenotype (%): 0%
  Population Mitotic Cells (%): 8%
  Population Normal (%): 99%
  Population Pyknosed Nuclei (%): 9%
  Population Tubulin-Different-Phenotype (%): 2%
  Total Cell Count: 132
[3]
  Population Apoptotic (%): 83%
  Population Fragmented Nuclei (%): 28%
  Population Healthy Nuclei (%): 62%
  Population Hoechst High Intensity Objects (%): 3%
  Population Membrane Permeable-Phenotype (%): 7%
  Population Mitochondria Different-Phenotype (%): 4%
  Population Mitotic Cells (%): 16%
  Population Normal (%): 96%
  Population Pyknosed Nuclei (%): 8%
  Population Tubulin-Different-Phenotype (%): 5%
  Total Cell Count: 293
[4]
  Population Apoptotic (%): 100%
  Population Fragmented Nuclei (%): 13%
  Population Healthy Nuclei (%): 77%
  Population Membrane Permeable-Phenotype (%): 5%
  Population Mitochondria Different-Phenotype (%): 2%
  Population Mitotic Cells (%): 0%
  Population Tubulin-Different-Phenotype (%): 2%
  Total Cell Count: 117
[5]
  Population Apoptotic (%): 87%
  Population Fragmented Nuclei (%): 20%
  Population Healthy Nuclei (%): 72%
  Population Hoechst High Intensity Objects (%): 2%
  Population Membrane Permeable-Phenotype (%): 4%
  Population Mitochondria Different-Phenotype (%): 1%
  Population Mitotic Cells (%): 12%
  Population Normal (%): 97%
  Population Pyknosed Nuclei (%): 7%
  Population Tubulin-Different-Phenotype (%): 3%
  Total Cell Count: 316
[6]
  Population Apoptotic (%): 94%
  Population Fragmented Nuclei (%): 14%
  Population Healthy Nuclei (%): 73%
  Population Hoechst High Intensity Objects (%): 1%
  Population Membrane Permeable-Phenotype (%): 5%
  Population Mitochondria Different-Phenotype (%): 0%
  Population Mitotic Cells (%): 5%
  Population Normal (%): 98%
  Population Pyknosed Nuclei (%): 11%
  Population Tubulin-Different-Phenotype (%): 5%
  Total Cell Count: 147
[7]
  Population Apoptotic (%): 91%
  Population Fragmented Nuclei (%): 18%
  Population Healthy Nuclei (%): 74%
  Population Hoechst High Intensity Objects (%): 2%
  Population Membrane Permeable-Phenotype (%): 5%
  Population Mitochondria Different-Phenotype (%): 3%
  Population Mitotic Cells (%): 8%
  Population Normal (%): 97%
  Population Pyknosed Nuclei (%): 7%
  Population Tubulin-Different-Phenotype (%): 1%
  Total Cell Count: 339
[8]
  Population Fragmented Nuclei (%): 13%
  Population Healthy Nuclei (%): 77%
  Population Mitochondria Different-Phenotype (%): 1%
  Population Pyknosed Nuclei (%): 8%
  Population Tubulin-Different-Phenotype (%): 0%
  Total Cell Count: 139
[9]
  Population Apoptotic (%): 82%
  Population Fragmented Nuclei (%): 15%
  Population Healthy Nuclei (%): 73%
  Population Hoechst High Intensity Objects (%): 2%
  Population Membrane Permeable-Phenotype (%): 3%
  Population Mitochondria Different-Phenotype (%): 1%
  Population Mitotic Cells (%): 17%
  Population Normal (%): 97%
  Population Pyknosed Nuclei (%): 11%
  Population Tubulin-Different-Phenotype (%): 1%
  Total Cell Count: 426
[10]
  Population Apoptotic (%): 92%
  Population Healthy Nuclei (%): 70%
  Population Hoechst High Intensity Objects (%): 0%
  Population Mitochondria Different-Phenotype (%): 0%
  Population Mitotic Cells (%): 7%
  Population Normal (%): 99%
  Population Pyknosed Nuclei (%): 13%
  Population Tubulin-Different-Phenotype (%): 2%
  Total Cell Count: 207
[11]
  Population Apoptotic (%): 91%
  Population Fragmented Nuclei (%): 18%
  Population Healthy Nuclei (%): 73%
  Population Hoechst High Intensity Objects (%): 2%
  Population Membrane Permeable-Phenotype (%): 5%
  Population Mitochondria Different-Phenotype (%): 3%
  Population Mitotic Cells (%): 8%
  Population Normal (%): 97%
  Population Pyknosed Nuclei (%): 7%
  Population Tubulin-Different-Phenotype (%): 3%
  Total Cell Count: 463
[12]
  Population Apoptotic (%): 85%
  Population Fragmented Nuclei (%): 14%
  Population Healthy Nuclei (%): 79%
  Population Hoechst High Intensity Objects (%): 1%
  Population Membrane Permeable-Phenotype (%): 1%
  Population Mitochondria Different-Phenotype (%): 1%
  Population Mitotic Cells (%): 14%
  Population Normal (%): 98%
  Population Pyknosed Nuclei (%): 6%
  Population Tubulin-Different-Phenotype (%): 0%
  Total Cell Count: 223
